Data on 12 compounds can be found in ChEMBL document CHEMBL1142462, “Synthesis and in vitro biological evaluation of ring B abeo-sterols as novel inhibitors of Mycobacterium tuberculosis” (Bioorg Med Chem Lett, 2008).

Converted amounts (≈) assume the structure as drawn.

As usually defined, the inhibition is the drop in the measured response relative to a control, in per cent. By MIC is commonly meant the least concentration at which growth counts as inhibited. What is called IC50 is the concentration that inhibits the measured activity by half.

A short description of assay [1]: Selectivity index, ratio of IC50 for against african green monkey VERO cells to MIC for Mycobacterium tuberculosis H37Rv. Type of assay: functional.
The subject of assay [2] is Mycobacterium tuberculosis. The assay is described as follows: Antimycobacterial activity against Mycobacterium tuberculosis H37Rv at 4 ug/mL by microplate alamar blue assay. In kind it is functional. On the technique in general: The colour change of resazurin is a common sign of viable cells or microbes.
Assay [3] deals with Mycobacterium tuberculosis. The experiment in a line: Antimycobacterial activity against Mycobacterium tuberculosis H37Rv at 2 ug/mL by microplate alamar blue assay. Type of assay: functional.
Assay [4] concerns Mycobacterium tuberculosis. The experiment in a line: Antimycobacterial activity against Mycobacterium tuberculosis H37Rv by microplate alamar blue assay. Type of assay: functional.
Assay [5] relates to Vero. The assay is described as follows: Cytotoxicity against african green monkey Vero cells. Type of assay: cell-based. Conditions: Chlorocebus sabaeus. A digest of the protocol: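 Cytotoxicity tested on VERO cells (ATCC CCL-81) in parallel with the MIC work. Read-out is IC50 in μg/mL.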
Assay [6] deals with Mycobacterium tuberculosis. The experiment in a line: Antimycobacterial activity against Mycobacterium tuberculosis H37Rv at 128 ug/mL by microplate alamar blue assay. Type of assay: functional.
In assay [7] the test system is Mycobacterium tuberculosis. The experiment in a line: Antimycobacterial activity against Mycobacterium tuberculosis H37Rv at 64 ug/mL by microplate alamar blue assay. In kind it is functional.
Assay [8] relates to Mycobacterium tuberculosis. The experiment in a line: Antimycobacterial activity against Mycobacterium tuberculosis H37Rv at 8 ug/mL by microplate alamar blue assay. In kind it is functional.
In assay [9] the test system is Mycobacterium tuberculosis. The experiment in a line: Antimycobacterial activity against Mycobacterium tuberculosis H37Rv at 16 ug/mL by microplate alamar blue assay. Type of assay: functional.
Assay [10] relates to Mycobacterium tuberculosis. The assay is described as follows: Antimycobacterial activity against Mycobacterium tuberculosis H37Rv at 32 ug/mL by microplate alamar blue assay. In kind it is functional.

With `CC(C)[C@@H](C)CC[C@@H](C)[C@H]1CC[C@H]2[C@@H]3C(C=O)=C4C[C@@H](O)CC[C@]4(C)[C@H]3CC[C@]12C`, the “Selectivity Index” value in [1] is on record as 10.8. The inhibition at 4 µg/mL in assay [2] was found to be 94%. Besides, the inhibition at 2 µg/mL in assay [3] was found to be 39%. The MIC in assay [4] came to 3.9 µg/mL (≈ 9.4 µM). In addition, it took 42.3 µg/mL (≈ 102 µM) to reach half-maximal inhibition in [5] (IC50). For the same compound, the inhibition at 128 µg/mL in [6] amounted to 99%. The inhibition at 64 µg/mL in [7] came to 100%. The inhibition at 8 µg/mL in assay [8] was found to be 97%. In addition, in [9], the inhibition at 16 µg/mL was found to be 99%. Further, in assay [10], the inhibition at 32 µg/mL turned out to be 99%.
Turning to `CC(C)C(=O)CC[C@@H](C)[C@H]1CC[C@H]2[C@@H]3C(C=O)=C4C[C@@H](O)CC[C@]4(C)[C@H]3CC[C@]12C`, the “Selectivity Index” value in [1] came to 3.2. Also, the inhibition at 4 µg/mL in [2] came to 67%. Besides, the inhibition at 2 µg/mL in assay [3] turned out to be 52%. The compound further yielded an MIC in assay [4] of 13.6 µg/mL (≈ 32.8 µM). The compound also displayed an IC50 in assay [5] of 43.8 µg/mL (≈ 106 µM). Moreover, in assay [6], the inhibition at 128 µg/mL came to 99%. For the same compound, in assay [7], the inhibition at 64 µg/mL amounted to 100%. For the same compound, the inhibition at 8 µg/mL in assay [8] came to 83%. Moreover, the inhibition at 16 µg/mL in assay [9] was 92%. Besides, the inhibition at 32 µg/mL in assay [10] came out at 96%.
Turning to `CC[C@@H](CC[C@@H](C)[C@H]1CC[C@H]2[C@@H]3C(C=O)=C4C[C@@H](O)CC[C@]4(C)[C@H]3CC[C@]12C)C(C)C`, the “Selectivity Index” value in [1] stood at 7. In assay [2], the inhibition at 4 µg/mL worked out at 97%. Also, in [3], the inhibition at 2 µg/mL is 29%. Also, 3.8 µg/mL (≈ 8.86 µM) was the least that counted as inhibitory in assay [4] (MIC). Besides, the half-maximal inhibitory concentration (IC50) in assay [5] is 26.6 µg/mL (≈ 62 µM). Moreover, the inhibition at 128 µg/mL in [6] was determined as 99%. Moreover, the inhibition at 64 µg/mL in [7] turned out to be 99%. In [8], the inhibition at 8 µg/mL worked out at 99%. Besides, the inhibition at 16 µg/mL in assay [9] is 98%. In addition, the inhibition at 32 µg/mL in assay [10] worked out at 99%.
Turning to `CCC(CC[C@@H](C)[C@H]1CC[C@H]2[C@@H]3CC=C4C[C@@H](O)CC[C@]4(C)[C@H]3CC[C@]12C)C(C)C` (single isomer, unassigned) [BETA-SITOSTEROL], in [2], the inhibition at 4 µg/mL turned out to be 8%. In [3], the inhibition at 2 µg/mL was -1%. The MIC in [4] was more than 128 µg/mL. For the same compound, the IC50 in [5] was more than 128 µg/mL. Besides, the inhibition at 128 µg/mL in [6] was 45%. Moreover, in assay [7], the inhibition at 64 µg/mL turned out to be 48%. Also, the inhibition at 8 µg/mL in assay [8] is 7%. Moreover, in [9], the inhibition at 16 µg/mL was determined as 32%. The inhibition at 32 µg/mL in assay [10] was 31%.
As for `CC(C)[C@@H](C)CC[C@@H](C)[C@H]1CC[C@H]2[C@@H]3CC=C4C[C@@H](O)CC[C@]4(C)[C@H]3CC[C@]12C`, in [2], the inhibition at 4 µg/mL is 14%. For the same compound, in assay [3], the inhibition at 2 µg/mL amounted to 15%. Further, the MIC in [4] was more than 128 µg/mL. In [5], this compound registered an IC50 of more than 128 µg/mL. Further, the inhibition at 128 µg/mL in assay [6] came to 58%. Besides, the inhibition at 64 µg/mL in assay [7] was found to be 41%. The inhibition at 8 µg/mL in assay [8] came out at 23%. Further, the inhibition at 16 µg/mL in [9] came out at 21%. In addition, the inhibition at 32 µg/mL in assay [10] was determined as 31%.
On to `CC(C)CCC[C@@H](C)[C@H]1CC[C@H]2[C@@H]3C(C=O)=C4C[C@@H](O)CC[C@]4(C)[C@H]3CC[C@]12C`, for which, in assay [1], the “Selectivity Index” value is on record as more than 9. Moreover, in assay [2], the inhibition at 4 µg/mL worked out at 34%. In assay [3], the inhibition at 2 µg/mL amounted to 10%. This compound also displayed an MIC in assay [4] of 15 µg/mL (≈ 37.4 µM). Besides, in [5], the half-maximal inhibitory concentration (IC50) is more than 128 µg/mL. In addition, in assay [6], the inhibition at 128 µg/mL is 99%. Besides, the inhibition at 64 µg/mL in assay [7] stood at 99%. The inhibition at 8 µg/mL in [8] was determined as 51%. Further, in assay [9], the inhibition at 16 µg/mL is 96%. For the same compound, the inhibition at 32 µg/mL in assay [10] worked out at 99%.
As for `C=C(CC[C@@H](C)[C@H]1CC[C@H]2[C@@H]3CC=C4C[C@@H](O)CC[C@]4(C)[C@H]3CC[C@]12C)C(C)C`, in [4], the lowest concentration to inhibit growth (MIC) was 120 µg/mL (≈ 301 µM). The same compound gave an IC50 in assay [5] of more than 128 µg/mL. In addition, the inhibition at 64 µg/mL in assay [7] was 40%. Also, the inhibition at 16 µg/mL in assay [9] was determined as 33%. Besides, the inhibition at 32 µg/mL in assay [10] came to 43%.
In [4], `CC(C)CCC[C@@H](C)[C@H]1CC[C@H]2[C@@H]3CC=C4C[C@@H](O)CC[C@]4(C)[C@H]3CC[C@]12C` [CHOLESTEROL] registered an MIC of more than 128 µg/mL. This compound had a concentration for half-maximal inhibition (IC50) in assay [5] of more than 128 µg/mL. In addition, the inhibition at 128 µg/mL in assay [6] is 57%. Also, the inhibition at 64 µg/mL in assay [7] came to 24%. In addition, the inhibition at 16 µg/mL in assay [9] was found to be 33%. For the same compound, the inhibition at 32 µg/mL in assay [10] came out at 13%.
For the compound `CO[C@H]1/C=C/O[C@@]2(C)Oc3c(C)c(O)c4c(O)c(c(/C=N/N5CCN(C)CC5)c(O)c4c3C2=O)NC(=O)/C(C)=C\C=C\[C@H](C)[C@H](O)[C@@H](C)[C@@H](O)[C@@H](C)[C@H](OC(C)=O)[C@@H]1C` [RIFAMPIN], the inhibition at 4 µg/mL in assay [2] turned out to be 73%. In assay [4], this compound yielded a minimal inhibitory concentration (MIC) of 0.06 µg/mL (≈ 0.0729 µM). Moreover, the inhibition at 128 µg/mL in assay [6] was found to be 100%. For the same compound, in assay [7], the inhibition at 64 µg/mL amounted to 100%. Further, the inhibition at 8 µg/mL in assay [8] is 94%. Besides, the inhibition at 16 µg/mL in [9] was 99%. Moreover, in assay [10], the inhibition at 32 µg/mL came to 100%.
Turning to `CC(C)[C@@H](C)[C@]1(C)C[C@@H]1[C@@H](C)[C@H]1CC[C@H]2[C@@H]3C(C=O)=C4C[C@@H](O)CC[C@]4(C)[C@H]3CC[C@]12C`, in [1], the “Selectivity Index” value is given as 4.3. For the same compound, the inhibition at 4 µg/mL in assay [2] worked out at 33%. Further, the inhibition at 2 µg/mL in assay [3] is 17%. Also, the minimal inhibitory concentration (MIC) in assay [4] turned out to be 12.7 µg/mL (≈ 28.8 µM). The compound also returned a half-maximal inhibitory concentration (IC50) in assay [5] of 54.7 µg/mL (≈ 124 µM). Also, the inhibition at 128 µg/mL in assay [6] came to 99%. For the same compound, in assay [7], the inhibition at 64 µg/mL is 99%. For the same compound, the inhibition at 8 µg/mL in assay [8] stood at 81%. For the same compound, in assay [9], the inhibition at 16 µg/mL was 96%. Besides, in assay [10], the inhibition at 32 µg/mL amounted to 98%.
For `CC(C)[C@@H](C)[C@]1(C)C[C@@H]1[C@@H](C)[C@H]1CC[C@H]2[C@@H]3CC=C4C[C@@H](O)CC[C@]4(C)[C@H]3CC[C@]12C`, the minimal inhibitory concentration (MIC) in [4] was more than 128 µg/mL. Moreover, the half-maximal inhibitory concentration (IC50) in assay [5] was more than 128 µg/mL. Also, the inhibition at 128 µg/mL in [6] amounted to 38%. Also, the inhibition at 64 µg/mL in [7] worked out at 18%. The inhibition at 16 µg/mL in assay [9] was 10%. The inhibition at 32 µg/mL in assay [10] came out at 13%.
Take `C=C(CC[C@@H](C)[C@H]1CC[C@H]2[C@@H]3C(C=O)=C4C[C@@H](O)CC[C@]4(C)[C@H]3CC[C@]12C)C(C)C` [PARGUESTEROL A]: the “Selectivity Index” value in [1] came out at 6.5. Further, the inhibition at 4 µg/mL in assay [2] stood at 69%. For the same compound, the inhibition at 2 µg/mL in [3] is 52%. In addition, in assay [4], it took 7.8 µg/mL (≈ 18.9 µM) to inhibit growth (MIC). The 50% inhibitory concentration (IC50) in [5] was determined as 51 µg/mL (≈ 124 µM). Further, the inhibition at 128 µg/mL in assay [6] amounted to 99%. Besides, the inhibition at 64 µg/mL in assay [7] is 99%. In assay [8], the inhibition at 8 µg/mL worked out at 91%. The inhibition at 16 µg/mL in assay [9] was 105%. For the same compound, in assay [10], the inhibition at 32 µg/mL was 99%.
